We go through one compound from ChEMBL document CHEMBL4834396, “Molecular Recognition and Imaging of Human Telomeric G-Quadruplex DNA in Live Cells: A Systematic Advancement of Thiazole Orange Scaffold To Enhance Binding Specificity and Inhibition of Gene Expression” (J Med Chem, 2021).

The source made the active and inactive calls. The calls are words filed in the database; no cut-off is given here.

One assay concerns i-motif DNA. Put plainly: Binding affinity to promoter i-motif DNA (unknown origin) assessed as fluorescence signal at 5 uM under pH condition 7.4 by fluorescence method. The class given is nucleic-acid assay. In outline:
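Ligand 5 μM with each nucleic acid at 15 μM in 10 mM Tris-HCl pH 7.4, 60 mM KCl; emission enhancement expressed as F/F0 against ligand without DNA.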

The test system of assay [1] is Quadruplex DNA [UNDEFINED MUTATION]. Put plainly: Binding affinity to telomeric Htg24 G-quadruplex DNA G22C mutant (unknown origin) assessed as negative fluorescence signal at 5 uM under pH condition 7.4 by fluorescence titration analysis. The class given is nucleic-acid assay. Particulars: Homo sapiens. The gist of the method: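 Ligand held at 5 μM and mixed with each Htg24 point mutant in Tris-HCl buffer containing 60 mM KCl, pH 7.4. Fluorescence was read, and the signal change was computed as (F mutant − F wild type)/F wild type.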

For a further assay, the system named is Quadruplex DNA. Put plainly: Binding affinity to G4 quadruplex DNA in human HeLa cells assessed as increase in number of BG4 foci at 10 to 20 uM. In kind it is cell-based. The settings on record: dose 10-20 µM.
For assay [2], the system named is Quadruplex DNA [UNDEFINED MUTATION]. Put plainly: Effect on confirmation of telomeric Htg24 G-quadruplex DNA G22C mutant (unknown origin) assessed as hybrid topology at 5 uM at pH 7.4 by circular dichroism analysis. In kind it is nucleic-acid assay. Particulars: Homo sapiens. In outline:
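CD spectra recorded on G4-DNA and ligand, each at 5 μM, in 10 mM Tris-HCl, pH 7.4, with 60 mM KCl. Scan range 220–340 nm in a 1 mm quartz cuvette, 1 nm bandwidth and step, 0.5 s/point. Each spectrum is the average of three scans.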
(Circular dichroism is widely used to follow secondary structure.)

In the case of `CN(C)c1ccc(/C=C/c2cc(/C=C3\Sc4ccccc4N3CCCN3CCOCC3)c3ccccc3[n+]2C)cc1.[I-]`, the fold change (FC) in the assay on i-motif DNA is 1. Further, the outcome (in assay [1]; in the assay on Quadruplex DNA; in assay [2]) was Active.
